Screens: PubChem, several laboratories
An excerpt weighted towards active compounds, which were near 9.6% of everything screened.
HCT116 PTEN-null – growth suppression of PTEN-null HCT116, primary screen, cell-based, CellTiter-Glo; HCT116 PTEN-null viability, 60 h; hits give low values; viability, % at 10 µM; hit rate 1.2% among 140,000; AID 827, 2007;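 active means viability at or below a set limit, 4 SD under the median of all tested compounds, cut at about 3.7% in these data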;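 further: PTEN knockout HCT116 line with beta catenin targeted HCT116 as companion control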
TNAP act hi DEA – TNAP activators at high phosphate acceptor level, primary screen, biochemical, luminescence, uHTS; AID 1136, 2008; activation factor at 20 µM; Alkaline phosphatase, tissue-nonspecific isozyme (Homo sapiens), P05186; purified TNAP, CDP-star luminescence, 1 M DEA, 30 min; hits give high values; 0 = EDTA background, 1 = DMSO-only activity; 200,000 tested, under 10 active;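 active means activation factor at least 2 at 20 µM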
Target sequence (P05186 whole entry, looked up): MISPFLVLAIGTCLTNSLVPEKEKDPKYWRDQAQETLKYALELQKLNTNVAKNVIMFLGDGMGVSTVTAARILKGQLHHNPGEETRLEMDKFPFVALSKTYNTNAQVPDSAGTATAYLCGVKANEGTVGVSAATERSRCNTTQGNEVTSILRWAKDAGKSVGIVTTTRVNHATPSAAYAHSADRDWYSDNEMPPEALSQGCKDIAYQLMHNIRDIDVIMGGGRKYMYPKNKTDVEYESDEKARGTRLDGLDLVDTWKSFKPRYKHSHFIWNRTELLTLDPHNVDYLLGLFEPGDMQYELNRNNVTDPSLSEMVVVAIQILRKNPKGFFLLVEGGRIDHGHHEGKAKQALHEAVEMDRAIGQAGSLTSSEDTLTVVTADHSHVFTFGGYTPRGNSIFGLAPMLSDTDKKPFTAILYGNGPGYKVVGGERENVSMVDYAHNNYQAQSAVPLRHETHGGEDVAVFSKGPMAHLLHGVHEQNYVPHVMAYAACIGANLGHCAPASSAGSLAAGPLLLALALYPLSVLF
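Control set: EDTA negative control, DMSO positive control / Assay system: human TNAP / Quantity: TNAP 1/800 final / Evaluation: TNAP activation factor scaled between EDTA and DMSO control wells / Measured by: luminescent substrate turnover signal / Compound dosing: one dose, 20 µM / Times: 30 min enzyme reaction at room temperature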
Lmaj promast – Leishmania major promastigote growth inhibition, primary screen; Leishmania major promastigotes, resazurin fluorescence viability; inhibition, % at 10 µM; hit rate 9% among 200,000; in the data active means inhibition above about 50%;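 further: promastigotes grown with compound for 44 hours at 28 °C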
HCT116 bCat-KO – primary screen for growth suppressors in beta-catenin knockout HCT116 cells (colon tumor, human). HCT116 beta-catenin knockout viability, CellTiter-Glo, 60 h; hits give low values. viability, % at 10 µM. hit rate 1.5% among 140,000. AID 818, 2007;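 active means viability at or under a set limit, the compound median less 4 SD, cut at about 6% in these data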
TNAP inh hiacc – human TNAP enzyme inhibitors, primary screen, biochemical, luminescent, high phosphate acceptor level, uHTS | Alkaline phosphatase, tissue-nonspecific isozyme (Homo sapiens), P05186 | hit rate 0.03% among 200,000 | inhibition, % at 20 µM | purified TNAP, CDP-star luminescence, 1 M DEA;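 active means over 50% inhibition of tissue-nonspecific alkaline phosphatase at 20 µM in the single-dose screen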
TNAP inh no acc – human TNAP enzyme inhibitors, primary screen, biochemical, luminescent, no phosphate acceptor, uHTS; Alkaline phosphatase, tissue-nonspecific isozyme (Homo sapiens), P05186; inhibition, % at 20 µM; hit rate 0.26% among 200,000; purified TNAP, CDP-star luminescence, 30 min;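 active means tissue-nonspecific alkaline phosphatase inhibition above about 50% at 20 µM in the single-dose screen, limit read from the data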
A number is an active result; 0 = inactive; - = no result given.

SMILES | HCT116 PTEN-null | TNAP act hi DEA | Lmaj promast | HCT116 bCat-KO | TNAP inh hiacc | TNAP inh no acc
c1ccc2c(c1)[nH]c1c(NCC3CCCO3)ncnc12 (stereo unspecified) | 0 | 0 | 86 | 0 | 0 | 0
CCN(CCCNC(=O)CC(C(=O)N1CCc2ccccc21)n1ccnc1)c1cccc(C)c1 (stereo unspecified) | 0 | 0 | 100 | 0 | 0 | 0
COC(=O)C1=CN(C(C)C)C=C(C(=O)OC)C1c1cc2c(cc1Br)OCO2 | 0 | 0 | 100 | 0 | 0 | 0
COc1cc(/C=N/NC(=O)c2cccc([N+](=O)[O-])c2)ccc1OCc1ccccc1 | 0 | 0 | 0 | 0 | 0 | 0
Cc1ccc(NC(=O)CCCCCCCCCCC2COCCO2)c(C)c1 (stereo unspecified) | 0 | 0 | 0 | 0 | 0 | 0
COc1ccccc1-n1c(-c2ccccc2)c[n+]2c1CCc1ccccc1-2 | - | 0 | 101 | - | 0 | 0
Cc1cccc(C)c1C(OCCN(C)C)C1CCCCC1 (stereo unspecified) | 0 | 0 | 0 | 0 | 0 | 0
COc1cccc(-c2nnc(NC(=O)c3ccc(S(=O)(=O)N4CC(C)OC(C)C4)cc3)o2)c1 (stereo unspecified) | 0 | 0 | 99 | 0 | 0 | 0
CC(=O)c1c(C)[nH]c(C(=O)Nc2cccc(S(=O)(=O)N(C)c3ccccc3)c2)c1C | - | 0 | 95 | - | 0 | 0
CCOC(=O)C1(CCOC)CCN(Cc2ccncc2)CC1 | - | 0 | 0 | - | 0 | 0
CSc1ccccc1OC1CCN(Cc2ccccc2)CC1 | 0 | 0 | 0 | 0 | 0 | 0
O=S(=O)(Cc1ccccc1Cl)NCc1ccccc1 | - | 0 | 0 | - | 0 | 0
CCOc1ccc(-c2nnn(CC(=O)NCc3ccccc3)n2)cc1 | - | 0 | 0 | - | 0 | 0
COc1ccc(Cl)cc1S(=O)(=O)N1CCN(Cc2ccc3c(c2)OCO3)CC1 | 0 | 0 | 72 | 0 | 0 | 0
Oc1ccc2ccccc2c1C=Nc1cc(C(F)(F)F)ccc1N1CCCC1 | 0 | 0 | 0 | 0 | 0 | 0
CCOC(=O)c1ccc(NC(=O)CSC(=S)N2CCOCC2)cc1 | - | 0 | 97 | - | 0 | 0
CC(=O)NC1C(c2nc3ccccc3s2)=C(c2ccccc2)C(=O)N1c1ccc(C)cc1 (stereo unspecified) | 0 | 0 | 97 | 0 | 0 | 0
Cc1ccc(C(C)C)cc1OCCOCCN1CCCC1 | 0 | 0 | 99.8 | 0 | 0 | 0
O=C(NNC(=O)c1ccc2ccccc2c1O)c1ccccc1Cl | 0 | 0 | 0 | 0 | 0 | 65
CC(=O)C1=C(c2ccccc2)N(C(C)=O)n2c(C)nnc2S1 | - | 0 | 0 | - | 0 | 0
CC(=O)N(C)c1ccc(NC(=O)COc2ccc(Br)cc2C)cc1 | 0 | 0 | 0 | 0 | 0 | 0
Cc1cc(F)c(F)c(C(=O)N2C(C)CCCC2C)c1Cl (stereo unspecified) | - | 0 | 0 | - | 0 | 0
Cc1ccc(C(c2nnnn2C2CCCC2)N2CCN3CCCC3C2)cc1 (stereo unspecified) | 0 | 0 | 87 | 0 | 0 | 0
Cc1[nH]c2ccc(F)cc2c1CCN(Cc1ccncc1)C(=S)Nc1ccc(F)cc1 | - | 0 | 99 | - | 0 | 0
COc1ccc(C(=O)/C=C2/c3ccccc3CC(C)(C)N2C)cc1OC | 0 | 0 | 0 | 0 | 0 | 0
SMILES | HCT116 PTEN-null | TNAP act hi DEA | Lmaj promast | HCT116 bCat-KO | TNAP inh hiacc | TNAP inh no acc
CCN(c1ccccc1)S(=O)(=O)c1ccc(NC(=S)NC(=O)c2cccs2)cc1 | 0 | 0 | 85 | 0 | 0 | 0
COc1ccc(-n2cc(CNCCCn3ccnc3)c(-c3ccccc3Cl)n2)cc1 | - | 0 | 100 | - | 0 | 0
Cc1ccc(S(=O)(=O)NCCC(=O)Nc2nnc(C3CC3)s2)cc1C | 0 | 0 | 0 | 0 | 0 | 0
CCCCCCOC(=O)/C=C/c1c(C)[nH]c(=O)[nH]c1=O | 0 | 0 | 94 | 0 | 0 | 0
NC(N)=N/N=C/c1cccc(Cl)c1Cl | - | 0 | 100.5 | - | 0 | 0
O=c1cc(CSc2nnc(Nc3ccccc3F)s2)nc2sccn12 | - | 0 | 0 | - | 0 | 52
CC(=O)c1ccc(NC2=C(N3CCOCC3)C(=O)c3ccccc3C2=O)cc1 | 0 | 0 | 0 | 0 | 0 | 0
O=C(CN(CCc1ccccc1)C(=O)Cn1nnc(-c2cccs2)n1)NCc1ccco1 | 0 | 0 | 0 | 0 | 0 | 0
Cc1cc(C(=O)C(C)Sc2cccc[n+]2[O-])c(C)n1-c1ccc(Cl)cc1 (stereo unspecified) | - | 0 | 97 | - | 0 | 0
COCc1cc(C)nc2sc(C(=O)NCCO)c(-n3cccc3)c12 | - | 0 | 0 | - | 0 | 0
Cc1ccc(C(c2nnnn2C2CCCCC2)N2CCc3ccccc32)cc1 (stereo unspecified) | 0 | 0 | 53 | 0 | 0 | 0
COc1c(C)cc(C(=O)C2CCCN(C(=O)c3ccc4cc[nH]c4c3)C2)cc1C (stereo unspecified) | - | 0 | 65 | - | 0 | 0
CN1C(=O)S/C(=C\c2ccc(-n3cncn3)cc2)C1=O | - | 0 | 0 | - | 0 | 0
Cc1cccc(NC(=O)CN2C(=S)NC(C)(C)CC2C)c1 (stereo unspecified) | 0 | 0 | 54 | 0 | 0 | 0
O=[N+]([O-])c1c(NCCCO)cc(SCc2ccco2)c2nonc12 | 0 | 0 | 0 | 0 | 0 | 0
Cc1cc(Cl)ccc1OCCCC(=O)NCCCn1ccnc1 | - | 0 | 0 | - | 0 | 0
CN1CCC(Oc2ccc(Sc3ccccc3)cc2)CC1 | 0 | 0 | 100.1 | 0 | 0 | 0
O=C(Nc1ccncc1)c1ccccc1-c1ccccc1 | - | 0 | 0 | - | 0 | 0
CCOC(=O)C1=C(C)N(c2ccccc2)C(=O)/C1=C\c1cccs1 | 0 | 0 | 0 | 0 | 0 | 0
O=C(CCC(=O)Nc1ccc(Cl)cc1Cl)N/N=C/c1ccc([N+](=O)[O-])o1 | - | 0 | 101 | - | 0 | 0
O=C(Nc1ccc(F)cc1)c1nc[nH]c1C(=O)Nc1ccc([N+](=O)[O-])cc1 | 1.4 | 0 | 92 | 1.3 | 0 | 0
COC(=O)c1c(NC(=O)COC(=O)[C@@H](NS(=O)(=O)c2ccc(C)cc2)C(C)C)sc2c1CCC2 | 0 | 0 | 94 | 0 | 0 | 0
COc1ccc2c(Cl)c(C(=O)NN)sc2c1 | 0 | 0 | 0 | 0 | 0 | 0
Cc1cc(C(=O)C(=O)O)c(C)n1-c1ccc(Cl)cc1 | - | 0 | 0 | - | 0 | 0
CC(C)Nc1nc2ccccc2c(=O)[nH]1 | - | 0 | 0 | - | 0 | 0
O=C(c1ccc(SCc2ccco2)c([N+](=O)[O-])c1)N1CCOCC1 | - | 0 | 0 | - | 0 | 0
Fc1ccc(N2CCN(Cc3cnc(Cl)s3)CC2)cc1 | - | 0 | 0 | - | 0 | 0
CN(C)C(CNC(=O)/C=C/c1cccc(Cl)c1)c1ccccc1 (stereo unspecified) | - | 0 | 75 | - | 0 | 0
COc1ccc(CCN(CC(=O)NC2CCCC2)C(=O)Cn2nnc(-c3ccc(C)o3)n2)cc1OC | - | 0 | 0 | - | 0 | 0
